Bioassay records from PubChem BioAssay.
Shown are actives, neighbours in structure and some others; about 2.5% of the full set was active somewhere.
Insulin prom up = insulin promoter activators in MIN6 cells, imaging, high-content screening, mouse beta cells | AID 1625, 2009 | MIN6 insulin promoter-GFP reporter; active compounds read high | z-score at 5 µM | 0.3% of 190,000 active;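 active = z-score above 3 at 5 µM with at least 500 cells counted in the well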
NPY-Y1 antag = NPY-Y1 receptor antagonists, primary screen, cell-based. Neuropeptide Y receptor type 1 (Homo sapiens), P25929. HEK293-CNG Y1 cells, membrane potential fluorescence; NPY at EC95, then isoproterenol. inhibition, % at 3.6 µM. 1% of 200,000 active. AID 1040, 2008;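 active = inhibition above the campaign mean inhibition of all tested compounds plus 3 SD, cut at about 20% in these data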;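 note: 0% = DMSO wells given NPY plus isoproterenol and 100% = isoproterenol alone without NPY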
Target sequence (P25929 whole entry, looked up): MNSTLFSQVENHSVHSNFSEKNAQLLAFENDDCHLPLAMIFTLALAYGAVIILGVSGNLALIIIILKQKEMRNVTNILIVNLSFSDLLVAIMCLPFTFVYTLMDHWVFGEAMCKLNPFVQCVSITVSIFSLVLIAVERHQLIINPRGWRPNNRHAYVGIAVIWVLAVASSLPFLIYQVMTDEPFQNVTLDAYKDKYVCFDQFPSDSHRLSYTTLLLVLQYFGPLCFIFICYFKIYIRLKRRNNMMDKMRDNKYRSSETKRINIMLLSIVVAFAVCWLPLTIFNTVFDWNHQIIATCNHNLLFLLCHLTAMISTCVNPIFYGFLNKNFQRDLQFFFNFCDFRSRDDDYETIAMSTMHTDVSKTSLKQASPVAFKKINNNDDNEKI
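Material: Y1- and CNG-channel-expressing HEK293 cells / Probe or stimulus: NPY 25 nM then isoproterenol 1 µM plus Ro 20-1724 25 µM / Doses: 3.6 µM single dose, DMSO 0.4% / Schedule: compound incubation 1 h at room temperature, readout 45 min post-stimulation / Signal: membrane potential fluorescence / Benchmarks: isoproterenol-only wells as full block versus NPY-plus-isoproterenol wells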
INS promoter inh = inhibitors of insulin promoter-driven GFP, primary screen, imaging, TRM-6 cells (human fetal islet line), eGFP reporter, cell count. reporter expression induced with tamoxifen. AID 1273, 2008. 0.9% of 130,000 active. inhibition, % at 2 µM;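 active = inhibition above the mean plus 3 SD, with well images judged a real hit on visual review, cut at about 60% in these data, passing the limit was not always enough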
NPY-Y2 PAM-ag = NPY-Y2 potentiators or agonists, primary screen, cell-based. 0.45% of 220,000 active. cells expressing NPY-Y2, potentiator/agonist read-out. activation, % at 3.6 µM. AID 1359, 2008. Neuropeptide Y receptor type 2 (Homo sapiens), P49146; in the data active = activation above about 27%;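 note: cells stimulated with NPY near EC25 plus isoproterenol at EC100; 0% = vehicle plus submaximal agonist and 100% = vehicle plus saturating agonist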
NPY Y2 blocker = NPY-Y2 receptor antagonists, primary screen, cell-based; Neuropeptide Y receptor type 2 (Homo sapiens), P49146; NPY-Y2 expressing cells, antagonist mode; inhibition, % at 2.7 µM; 0.99% of 140,000 active; AID 793, 2007; in the data active = inhibition above about 17%;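 note: 0% = vehicle with agonist challenge and 100% = reference antagonist with challenge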
NPY1 pot ag = NPY-Y1 receptor potentiators or agonists, primary screen, cell-based; NPY-Y1 expressing cells, potentiator/agonist activation; activation, % at 3.6 µM; 0.37% of 220,000 active; AID 1304, 2008; in the data active = activation above about 33%, passing the limit was not always enough;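 note: cells stimulated with NPY at EC10 then isoproterenol at EC100; 0% = low agonist plus stimulus and 100% = saturating agonist plus stimulus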
Active calls of the source: *; . = no result given.

SMILES	Insulin prom up	NPY-Y1 antag	INS promoter inh	NPY-Y2 PAM-ag	NPY Y2 blocker	NPY1 pot ag
COC(=O)C1=C2SC(C)C(=O)N2C(N)=C(C#N)C1c1ccc(OC)c(OC)c1 (configuration not stated)	0.79	1.7	81.8*	-1.5	1.4	-18.8
COc1ccc(Nc2ccc(C(N)=O)cc2[N+](=O)[O-])cc1	0	4.6	45.5	5.5	.	9.1
CN1CCN(C2=C(NS(=O)(=O)c3cccs3)C(=O)c3ccccc3C2=O)CC1	0.42	.	.	-26.7	.	-1.7
COc1ccc(CN2CCCCC2C(=O)Nc2ccc(OC)c(OCC(C)C)c2)cc1OC (configuration not stated)	0.18	4.3	27.6	-6.9	2.1	-0.4
CC1(CCc2ccc(O)cc2)NC(=O)NC1=O (configuration not stated)	-0.34	-3.0	8.6	-13.3	1.8	-14.5
COc1ccc(-c2nc(C#N)c(NCc3ccc(F)cc3)o2)cc1OC	-1.93	24.2*	57.1	-19.5	23.6*	-9.9
CCN(CC)c1ccc2cc(C#N)c(=O)oc2c1	4.24*	-1.8	-10.0	-1.9	.	-6.3
CCN(CC)C(=O)C(C)N(C#N)c1nc(C)cc(C)n1 (configuration not stated)	0.11	-11.6	.	104.8*	-0.4	114.1*
CC(=O)c1c(OC(=O)c2ccco2)c2ccccc2n1C	0.59	1.3	.	-8.3	4.2	-6.5
O=c1c(-n2cncn2)c[nH]n1-c1cccc(Cl)n1	0.08	0.4	91.7*	-8.8	.	0.3
Cc1ccc(/C=N/OC(=O)c2nn(C)cc2Cl)cc1	.	13.8	0.0	0.3	.	-5.9
COc1cccc(N2CCN(Cc3nnnn3C3CCCCC3)CC2)c1	-0.94	-0.9	.	5.2	.	16.2
O=C(NC(c1ccc(Cl)cc1)c1c(O)ccc2ccccc12)c1ccccc1 (configuration not stated)	-1.88	-12.8	-2.6	42.7*	-5.8	40.5
COc1ccc([N+](=O)[O-])cc1NC(=O)c1ccccc1N(C)S(C)(=O)=O	-0.21	1.0	.	4.2	.	-0.1
C/C(=N\Nc1nc2ccccc2s1)c1ccc2c(c1)OCO2	-0.16	35.2*	28.6	-9.1	31.1*	-13.1
c1ccc2c(c1)OCC(c1nnc3sc(-c4ccc5c(c4)OCO5)nn13)O2 (configuration not stated)	.	10.5	0.0	-12.0	9.3	-19.2
CN(C)c1nc(N)nc(-c2ccco2)n1	-0.42	8.4	42.9	2.1	-0.8	7.6
O=C(CCc1nnc(C2CCCCC2)o1)N1CCN(Cc2ccccc2)CC1	0.33	14.0	.	-2.8	.	3.2
OC(COc1cccc2ccccc12)CN1CCCC1 (configuration not stated)	-0.57	-14.9	-41.0	94.1*	2.7	98.5*
NC(=O)C1(N2CCCCC2)CCN(C(=S)Nc2cccc(Cl)c2)CC1	-0.14	-2.9	.	12.3	-0.3	7.4
CCN(NC(=O)C(O)(c1ccc(F)cc1)c1ccc(F)cc1)C(=O)c1ccccc1	0.55	23.4*	.	-26.2	25.1*	-19.6
COc1cc(CC(=O)OCC(=O)Nc2sccc2C(N)=O)cc(OC)c1OC	-0.64	1.9	90.9*	12.6	.	4.1
COc1cc2c(cc1OC)CN(C(=O)CCCOc1ccc(Cl)cc1Cl)CC2	0.37	7.1	34.4	-12.8	6.5	-40.5
Cc1cccc(Cc2cnc(N3C(=N)SC(C)C3=O)s2)c1 (configuration not stated)	0.18	15.9	38.5	-44.8	.	-27.4
O=c1[nH]c(CN2CCN(CCO)CC2)nc2ccccc12	0	1.3	100.0*	-7.9	1.1	-3.8
SMILES	Insulin prom up	NPY-Y1 antag	INS promoter inh	NPY-Y2 PAM-ag	NPY Y2 blocker	NPY1 pot ag
Cc1nc2sccn2c(=O)c1CCN1CCC(=C(c2ccc(F)cc2)c2ccc(F)cc2)CC1	.	28.6*	-13.6	-20.8	38.8*	-58.5
COc1ccc(Nc2nnc(SCC(=O)N3CC(=O)Nc4ccccc43)s2)cc1	1.06	3.1	.	-5.6	.	2.8
COc1cccc(CNn2cnnc2)c1OCc1ccc(F)cc1	0.13	0.9	6.2	-1.8	0.5	13.0
O=C(/C=C/c1ccco1)Nc1ccccc1C(=O)Nc1cccc(C(=O)O)c1	-0.36	.	.	42.7*	.	48.0*
C=CCSc1nc2ccccc2n1S(=O)(=O)c1ccc(C)cc1	.	-7.4	94.7*	1.4	3.1	-23.4
COC(=O)c1nnn(-c2ccsc2C(=O)OC)c1C(=O)OC	-0.9	-5.0	.	3.6	.	-0.3
O=C1C(NS(=O)(=O)c2cccs2)=C(N2CCN(Cc3ccccc3)CC2)C(=O)c2ccccc21	0.12	.	.	39.7*	.	59.6*
COc1ccc(CNC(=O)/C=C/c2ccco2)cc1OC	.	4.8	71.4*	-9.4	.	-3.3
